According to ChEMBL document CHEMBL1122336, “Aromatic amidines: comparison of their ability to block respiratory syncytial virus induced cell fusion and to inhibit plasmin, urokinase, thrombin, and trypsin” (J Med Chem, 1983):

What was measured:
[1] = molecular target: Plasminogen (Homo sapiens, UniProt P00747); assay: Inhibition constant against human plasminogen
How it was run: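 Amidase assay with plasmin on N-benzoyl-DL-arginine p-nitroanilide (BAPNA), run at pH 7.6 and 37 °C. Ki was derived from a Dixon plot of reciprocal initial velocities against inhibitor concentrations at two substrate levels.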

[2] = molecular target: T1, Urokinase-type plasminogen activator (Homo sapiens, UniProt P00749); assay: Inhibition constant against Urokinase
[3] = system: HEp-2; assay: Minimum concentration required for the complete blockage of virus induced cell […]; NB means no blockage of cell fusion at the highest concentration where there is cytotoxicity at 10 uM; type: functional, cell-based; settings: Homo sapiens
[4] = molecular target: T2, Serine protease 1 (Bos taurus, UniProt P00760); assay: Inhibition constant against bovine trypsin
T2 sequence (P00760 whole entry): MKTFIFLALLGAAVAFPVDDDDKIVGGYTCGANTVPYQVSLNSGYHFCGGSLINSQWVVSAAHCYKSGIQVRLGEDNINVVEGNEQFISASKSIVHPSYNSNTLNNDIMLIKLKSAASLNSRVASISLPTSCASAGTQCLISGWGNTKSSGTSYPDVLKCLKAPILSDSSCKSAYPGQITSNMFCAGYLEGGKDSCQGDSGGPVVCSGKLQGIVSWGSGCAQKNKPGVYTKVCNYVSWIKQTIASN

[5] = molecular target: Prothrombin (Bos taurus, UniProt P00735); assay: Inhibition constant against bovine thrombin
[6] = system: HEp-2; assay: Minimum concentration required for the complete blockage of virus induced cell […]; NB means no blockage of cell fusion at the highest concentration where there is cytotoxicity at 100 uM; type: functional, cell-based; settings: Homo sapiens
[7] = system: HEp-2; assay: Minimum concentration required for the complete blockage of virus induced cell […]; cytotoxic at 100 uM; type: functional, cell-based; settings: Homo sapiens
[8] = system: HEp-2; assay: Minimum concentration required for the complete blockage of virus induced cell division.; type: functional, cell-based; settings: Homo sapiens
How it was run: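 HEp-2 cells (MEM + 10% FBS, passages 370–376, mycoplasma-free) seeded to ~10^6 cells/well at 72 h; RS virus A2 strain adsorbed at 0.1 MOI for 2 h at 36 °C. Wells rinsed, then given inhibitor at 100, 10, 1.0, 0.5 or 0.1 in MEM with 2% FBS and 1% Me2SO. Fusion blockage and toxicity scored at 72 h.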

[9] = molecular target: T1, Urokinase-type plasminogen activator; assay: Inhibition constant against Urokinase; nonlinear kinetics
How it was run: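 Amidase assay with urokinase on the substrate L-pyroglutamylglycyl-L-arginine p-nitroanilide (S-2444), run at pH 8.1 and 37 °C. Ki was read from a Dixon plot: the reciprocal of initial velocity was plotted against inhibitor concentration at two substrate concentrations.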

Plasminogen, sequence (P00747 97-580 limits assumed): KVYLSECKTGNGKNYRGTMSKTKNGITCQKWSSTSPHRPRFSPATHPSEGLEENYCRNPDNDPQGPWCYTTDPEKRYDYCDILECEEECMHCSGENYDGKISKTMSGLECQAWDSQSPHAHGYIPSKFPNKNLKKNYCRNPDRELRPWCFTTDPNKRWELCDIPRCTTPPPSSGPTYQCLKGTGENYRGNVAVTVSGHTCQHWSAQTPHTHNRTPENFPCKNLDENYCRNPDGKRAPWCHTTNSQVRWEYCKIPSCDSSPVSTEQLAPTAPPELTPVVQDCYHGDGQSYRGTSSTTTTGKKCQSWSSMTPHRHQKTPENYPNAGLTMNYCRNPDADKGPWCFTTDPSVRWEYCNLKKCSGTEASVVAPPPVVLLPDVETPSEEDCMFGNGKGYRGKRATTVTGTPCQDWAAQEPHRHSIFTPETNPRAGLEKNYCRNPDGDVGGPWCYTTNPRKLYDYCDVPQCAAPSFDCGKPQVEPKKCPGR
Plasminogen, sequence (P00747 581-810 limits assumed): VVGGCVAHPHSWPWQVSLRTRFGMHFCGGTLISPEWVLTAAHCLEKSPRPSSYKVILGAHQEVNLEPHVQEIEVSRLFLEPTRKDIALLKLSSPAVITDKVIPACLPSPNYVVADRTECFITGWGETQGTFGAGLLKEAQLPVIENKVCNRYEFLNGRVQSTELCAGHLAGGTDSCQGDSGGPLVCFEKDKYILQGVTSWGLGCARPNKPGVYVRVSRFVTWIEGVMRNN

| SMILES | Ki [1] [µM] | Ki [2] [µM] | Concentration [3] | Ki [4] [µM] | Ki [5] [µM] | Concentration [6] | Concentration [7] [µM] | Concentration [8] [µM] | Ki [9] |
| --- | --- | --- | --- | --- | --- | --- | --- | --- | --- |
| N=C(N)c1ccc(OCCCCOc2ccc(-c3nc4ccc(C(=N)N)cc4[nH]3)cc2)cc1 | 8.18 | 4.47 | – | – | – | – | – | – | – |
| N=C(N)c1ccc(OCCCCOc2ccc(-c3nc4cc(C(=N)N)ccc4[nH]3)cc2)cc1 | – | – | Cytotoxic | – | – | – | – | – | – |
| N=C(N)c1ccc(Cn2ccc3cc([N+](=O)[O-])ccc32)cc1 | > 400 | > 200 | – | 3.44 | 164 | Cytotoxic | – | – | – |
| N=C(N)c1ccc(OCCCCCOc2ccc(-c3nc4cc(C(=N)N)ccc4[nH]3)cc2)cc1 | 3.83 | 8 | Cytotoxic | – | – | – | – | – | – |
| N=C(N)c1ccc(OCCOc2ccc(-c3nc4ccc(C(=N)N)cc4[nH]3)cc2)cc1 | 3.9 | 12 | – | – | – | – | – | – | – |
| N=C(N)c1ccc2c(ccn2Cc2cccc([N+](=O)[O-])c2)c1 | > 100 | – | – | 7.77 | 6.39 | – | 10 | – | – |
| N=C(N)c1ccc2c(C=O)c[nH]c2c1 | 43 | 10.6 | – | 25.5 | > 1000 | – | – | – | – |
| CCn1ccc2cc(C(=N)N)ccc21 | > 400 | 280 | – | 137 | 42.8 | – | 10 | – | – |
| N=C(N)c1ccc(Cn2ccc3cc(C(=N)N)ccc32)c(Cl)c1 | > 700 | – | – | 5.31 | 47.8 | – | 10 | – | – |
| N=C(N)c1ccc2c(ccn2CCCCn2ccc3cc(C(=N)N)ccc32)c1 | 2.93 | 9.96 | – | 3.2 | 11.1 | – | 10 | – | – |
| N=C(N)c1ccc(Cn2ccc3ccccc32)cc1 | 111 | – | – | – | 13.1 | – | 1 | – | – |
| N=C(N)c1ccc2nc(Cc3nc4ccc(C(=N)N)cc4[nH]3)[nH]c2c1 | 2.65 | – | – | – | – | – | – | 0.5 | – |
| N=C(N)c1ccc(OCCOc2ccc(-c3nc4cc(C(=N)N)ccc4[nH]3)cc2)cc1 | – | – | – | – | – | – | 10 | – | – |
| N=C(N)c1ccc(OCCCOc2ccc(-c3nc4ccc(C(=N)N)cc4[nH]3)cc2)cc1 | 8.19 | 17.8 | – | – | – | – | – | – | – |
| N=C(N)c1cccc(Cn2ccc3cc(C(=N)N)ccc32)c1 | 65.6 | – | – | 8.29 | 22.4 | – | 10 | – | – |
| N=C(N)c1ccc2c(ccn2Cc2ccccc2)c1 | 844 | 191 | – | 15.4 | 20.1 | Cytotoxic | – | – | – |
| N=C(N)c1ccc2c(ccn2Cc2ccc([N+](=O)[O-])cc2N)c1 | 100 | 40 | – | 5.31 | 4.8 | – | 10 | – | – |
| N=C(N)c1ccc2c(C(=O)c3ccccc3)c[nH]c2c1 | > 200 | 267 | – | > 100 | 176 | Cytotoxic | – | – | – |
| N=C(N)c1ccc(Cn2ccc3cc(C(=N)N)ccc32)cc1 | 60 | – | – | 3.18 | 24.8 | – | 10 | – | – |
| N=C(N)c1ccc2c(ccn2Cc2cccc(N)c2)c1 | 164 | – | – | 16.8 | 15.4 | Cytotoxic | – | – | – |
| N=C(N)c1ccc2c(C(=O)C(F)(F)F)c[nH]c2c1 | > 1000 | > 100 | – | > 1000 | 1510 | Cytotoxic | – | – | – |
| N=C(N)c1ccc2[nH]ccc2c1 | 112 | 131 | – | 29.1 | 7.68 | – | – | – | – |
| N=C(N)c1ccc2[nH]c(Oc3ccc(-c4nc5cc(C(=N)N)ccc5[nH]4)cc3)nc2c1 | ~200 | – | – | 4.67 | 3.94 | Cytotoxic | – | – | nonlinear kinectics |
| N=C(N)c1ccc(OCCCOc2ccc(-c3nc4cc(C(=N)N)ccc4[nH]3)cc2)cc1 | – | – | – | – | – | – | 10 | – | – |
| CC(=O)c1c[nH]c2cc(C(=N)N)ccc12 | > 1000 | > 100 | – | > 1000 | 1890 | Cytotoxic | – | – | – |
| Cn1ccc2cc(C(=N)N)ccc21 | > 1000 | 196 | – | 85.3 | 35.2 | – | – | – | – |
| CCC(=O)c1cc2ccc(C(=N)N)cc2[nH]1 | 61.5 | 40.3 | – | 15.3 | 55 | Cytotoxic | – | – | – |
